Series [1] addresses T1, Bifunctional epoxide hydrolase 2 (Homo sapiens, UniProt P34913).
T1 sequence (P34913 whole entry): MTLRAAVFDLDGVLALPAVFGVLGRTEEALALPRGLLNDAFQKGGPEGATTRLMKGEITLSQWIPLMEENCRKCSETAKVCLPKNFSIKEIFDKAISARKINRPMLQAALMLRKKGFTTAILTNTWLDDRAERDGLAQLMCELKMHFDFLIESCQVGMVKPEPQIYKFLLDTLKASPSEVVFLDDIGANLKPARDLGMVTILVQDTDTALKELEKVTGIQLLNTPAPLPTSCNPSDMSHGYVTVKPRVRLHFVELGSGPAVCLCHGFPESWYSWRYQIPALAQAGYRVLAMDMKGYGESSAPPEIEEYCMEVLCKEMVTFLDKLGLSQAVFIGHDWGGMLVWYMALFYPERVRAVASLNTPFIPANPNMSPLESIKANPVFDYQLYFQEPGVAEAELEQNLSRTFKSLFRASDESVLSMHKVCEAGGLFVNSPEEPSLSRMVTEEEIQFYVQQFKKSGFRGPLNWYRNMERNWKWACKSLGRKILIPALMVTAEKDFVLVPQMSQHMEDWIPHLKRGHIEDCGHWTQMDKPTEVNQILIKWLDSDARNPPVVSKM
Description: Inhibition of human sEH (1 to 555 residues) expressed in Escherichia coli BL21-(DE3) using PHOME substrate incubated for 30 to 45 mins by fluorescence based assay.

For series [2], the target named is T2, Polyunsaturated fatty acid 5-lipoxygenase (Homo sapiens, UniProt P09917).
T2 sequence (P09917 whole entry): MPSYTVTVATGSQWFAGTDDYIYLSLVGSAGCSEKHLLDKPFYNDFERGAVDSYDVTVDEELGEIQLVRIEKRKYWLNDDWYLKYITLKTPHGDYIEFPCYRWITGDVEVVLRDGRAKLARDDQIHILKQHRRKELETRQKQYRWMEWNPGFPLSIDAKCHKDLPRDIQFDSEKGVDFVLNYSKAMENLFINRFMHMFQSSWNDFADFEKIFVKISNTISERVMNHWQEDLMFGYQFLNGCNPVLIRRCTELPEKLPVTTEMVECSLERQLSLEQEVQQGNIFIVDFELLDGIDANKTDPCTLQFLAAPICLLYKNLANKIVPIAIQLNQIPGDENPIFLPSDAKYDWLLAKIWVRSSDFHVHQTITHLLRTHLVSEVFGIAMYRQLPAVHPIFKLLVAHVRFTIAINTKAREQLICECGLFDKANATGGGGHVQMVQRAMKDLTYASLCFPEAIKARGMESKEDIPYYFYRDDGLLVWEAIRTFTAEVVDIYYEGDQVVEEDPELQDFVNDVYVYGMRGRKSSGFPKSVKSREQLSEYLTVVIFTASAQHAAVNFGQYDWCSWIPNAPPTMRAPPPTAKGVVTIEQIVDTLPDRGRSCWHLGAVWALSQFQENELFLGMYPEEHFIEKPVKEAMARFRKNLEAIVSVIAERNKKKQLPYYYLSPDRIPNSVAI
As to the kind of experiment: Inhibition of 5-LOX (unknown origin) expressed in Escherichia coli BL21-(DE3) pre-incubated for 15 mins before AA substrate addition and measured after 10 mins by HPLC/UV assay. The essentials: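 Recombinant 5-LOX activity measured with arachidonic acid as substrate; product formation monitored by HPLC. IC50 from at least three independent determinations (n ≥ 3), reported with 95% confidence interval.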

Series [3] can be described thus: Solubility in pH 7.4 DPBS buffer. Format: physicochemical.
Series [4] in a line: Metabolic stability in rat liver microsomes assessed as compound remaining after 60 mins. Type of series: ADME, Microsome. As to conditions: read-out: Stabilty. The essentials: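 Compound incubated with rat liver microsomes for 60 min; percent parent compound remaining determined; n ≥ 3.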
A general note: Liver microsomes are vesicles of endoplasmic reticulum, rich in cytochrome P450 enzymes.

In series [5] the test system is Mus musculus. Description: Anti-fibrotic activity in C57BL/6 mouse model of unilateral ureter obstruction-induced kidney inflammation and fibrosis assessed as inhibition of tubulo-interstitial fibrosis by measuring reduced fibrillar collagen at 3 mg/kg, ip dosed daily for 7 days by Sirius red staining method. Format: functional, organism-based. As to conditions: time 7.0 day. The essentials: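 Mice with unilateral ureter obstruction to induce kidney inflammation and fibrosis, given compound or vehicle intraperitoneally. Ligated (UUO) and contralateral kidneys taken at day 7. Fibrosis read by AZAN and Sirius Red staining, with Sirius Red imaged under bright and polarized light. Macrophages detected by F4/80 staining, quantified as positive area. Col1a1, FN1, TNFα and Ccl2 mRNA measured in whole-kidney homogenates by real-time qRT-PCR normalized to GAPDH.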

In series [6] the test system is HepG2. As to the kind of experiment: Cytotoxicity in human HepG2 cells assessed as effect on cell viability up to 25 uM incubated for 48 hrs by CellTiter-Glo luminescent cell viability assay. Type of series: cell-based. As to conditions: hepg2, 48 h. The essentials: (§1)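 Cell viability measured by CellTiter-Glo luminescence, quantifying ATP as an indicator of viable cells.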
For orientation: ATP-based viability assays read luminescence as a measure of living cells.

The test system of series [7] is HepG2. As to the kind of experiment: Cytotoxicity in human HepG2 cells assessed as reduction in on cell viability at 7 uM incubated for 48 hrs by CellTiter-Glo luminescent cell viability assay. The note with it: hepg2, 48 h. Type of series: cell-based. The essentials: as §1

Values after ≈ are worked out from the molar mass of the structure shown. Active and inactive are the calls of the source. The calls are words filed in the database; no cut-off is given here.

The term IC50 denotes the midpoint of a concentration-inhibition curve. Low values mean greater potency in that assay, high ones weaker potency in that assay. Consider `C[C@H](C#Cc1cccc(C(=O)NCc2ccccc2C(F)(F)F)c1)N(O)C(N)=O`, for which the IC50 was 60 nM in series [1] and 600 nM in series [2].
The matching figures for `CC(C#Cc1cccc(C(=O)NCCC(c2ccccc2)c2ccc(Cl)cc2)c1)N(O)C(N)=O` (stereo not drawn): 2 nM and 120 nM.
Consider `CC(C#Cc1cccc(C(=O)NCCc2c[nH]c3ccccc23)c1)N(O)C(N)=O` (stereo not drawn), for which the IC50 in series [1] was determined as 3100 nM; in series [2], 1700 nM.
As to `CC(C)CC(C#Cc1cccc(C(=O)NCc2ccccc2C(F)(F)F)c1)N(O)C(N)=O` (stereo not drawn), the 50% inhibitory concentration (IC50) was determined as 5 nM in series [1] and 600 nM in series [2].
For `CC(C#Cc1cccc(C(=O)NCCC(c2ccccc2)c2ccc(OC(F)(F)F)cc2)c1)N(O)C(N)=O` (stereo not drawn), in that order: 7 nM and 110 nM.
The matching figures for `Cc1ccc(C(=O)NCc2ccccc2C(F)(F)F)cc1C#CC(C)N(O)C(N)=O` (stereo not drawn): 3100 nM and 1700 nM.
For `CC(C#Cc1cncc(C(=O)NCc2ccccc2C(F)(F)F)c1)N(O)C(N)=O` (stereo not drawn), in that order: 500 nM and 10000 nM.
Usually solubility stands for the concentration that dissolves in the medium under given conditions. Higher therefore signals much dissolved substance. Turning to `C[C@H](C#Cc1ccc(Cc2ccc(F)cc2)s1)N(O)C(N)=O` [ATRELEUTON], the solubility in series [3] was 30 µM (≈ 9.55 µg/mL). Moreover, the figures for the IC50 in series [1] and in series [2] were 2700 nM and 90 nM, respectively.
For the molecule `CC(C#Cc1cccc(C(=O)NCCc2ccc(F)cc2)c1)N(O)C(N)=O` (stereo not drawn), the values for the 50% inhibitory concentration (IC50) in series [1] and in series [2] were 1200 nM and 3100 nM, respectively.
In series [1], `CNc1nc(C)nc(N2CCC(C(=O)NCc3ccc(F)cc3C(F)(F)F)CC2)n1` showed an IC50 of 3 nM. That is a single-digit nanomolar value.
On the same count and under the same terms, in the case of `CNc1nc(C)nc(N2CCC(C(=O)NCc3ccccc3OC(F)(F)F)CC2)n1` it was 1 nM.
Regarding `CCCC(C#Cc1cccc(C(=O)NCc2ccccc2C(F)(F)F)c1)N(O)C(N)=O` (stereo not drawn), the results for the 50% inhibitory concentration (IC50) in series [1] and in series [2] were 12 nM and 300 nM, respectively.
The matching figures for `CC(C#Cc1cccc(C(=O)NCc2ccc(Cl)cc2Cl)c1)N(O)C(N)=O` (stereo not drawn): 40 nM and 600 nM.
Take `C[C@H](C#Cc1cccc(C(=O)NCCC(c2ccccc2)c2ccc(Cl)c(Cl)c2)c1)N(O)C(N)=O` (stereo partly drawn): the figures for the half-inhibitory concentration (IC50) in series [1] and in series [2] were 2.1 nM and 96 nM, respectively.
The matching figures for `CC(C#Cc1cccc(C(=O)NCc2cccc(F)c2)c1)N(O)C(N)=O` (stereo not drawn): 9000 nM and 4000 nM.
As for `CNc1nc(C)nc(N2CCC(C(=O)NCc3ccccc3C(F)(F)F)CC2)n1`, in series [1], 3 nM corresponded to half-maximal inhibition (IC50).
Consider `C[C@H](C#Cc1cccc(C(=O)NCCC(c2ccccc2)c2ccc(S(N)(=O)=O)cc2)c1)N(O)C(N)=O` (stereo partly drawn), for which the IC50 in series [1] turned out to be 2.4 nM; in series [2], 1000 nM.
For `C[C@H](C#Cc1cccc(C(=O)NCC[C@@H](c2ccc(F)cc2)c2ccc(C(F)(F)F)cc2)c1)N(O)C(N)=O`, in that order: 3 nM and 160 nM.
The matching figures for `C[C@@H](C#Cc1cccc(C(=O)NCc2ccccc2C(F)(F)F)c1)N(O)C(N)=O`: 60 nM and 700 nM.
The matching figures for `CCC(C#Cc1cccc(C(=O)NCc2ccccc2C(F)(F)F)c1)N(O)C(N)=O` (stereo not drawn): 22 nM and 500 nM.
Turning to `CC(C#Cc1cccc(C(=O)NCc2ccccc2OC(F)(F)F)c1)N(O)C(N)=O` (stereo not drawn), the IC50 in series [1] was found to be 16 nM; in series [2], 1000 nM.
For `CC(C#Cc1cccc(C(=O)NCc2ccccc2C(F)(F)F)c1)N(O)C(N)=O` (stereo not drawn), in that order: 90 nM and 700 nM.
The matching figures for `CC(C#Cc1cccc(C(=O)NCCC(c2ccccc2)c2ccc(F)cc2)c1)N(O)C(N)=O` (stereo not drawn): 2 nM and 160 nM.
As for `C[C@H](C#Cc1cccc(C(=O)NCCC(c2ccc(F)cc2)c2ccc(OC(F)(F)F)cc2)c1)N(O)C(N)=O` (stereo partly drawn), in series [3], the concentration in solution (solubility) came to 10 µM (≈ 5.44 µg/mL). The remaining at 1 h in series [4] worked out at 43%. Further, the results for the IC50 in series [1] and in series [2] were 2.4 nM and 260 nM, respectively.
For `C[C@H](C#Cc1cccc(C(=O)NCCN(c2ccccc2)c2ccccc2)c1)N(O)C(N)=O`, in that order: 3 µM (≈ 1.33 µg/mL), 17%, 5 nM and 110 nM.
`CC(C#Cc1cccc(C(=O)NCc2ccc(F)cc2C(F)(F)F)c1)N(O)C(N)=O` (stereo not drawn): the concentration for half-maximal inhibition (IC50) in series [1] amounted to 29 nM; in series [2], 1300 nM.
As for `CC(C#Cc1ccc(C(=O)NCc2ccccc2C(F)(F)F)o1)N(O)C(N)=O` (stereo not drawn), the half-maximal inhibitory concentration (IC50) was 600 nM in series [1] and 4000 nM in series [2].
The matching figures for `CC(C#Cc1cccc(C(=O)NCCC(c2ccccc2)c2ccc(C(F)(F)F)cc2)c1)N(O)C(N)=O` (stereo not drawn): 2.7 nM and 150 nM.
The matching figures for `CC(C#Cc1ccc(C(=O)NCc2ccccc2C(F)(F)F)cc1)N(O)C(N)=O` (stereo not drawn): 2600 nM and 1000 nM.
As to `O=C(Cc1ccc(Oc2nc3ccccc3s2)cc1F)NCCc1ccc(F)cc1`, inhibition in series [1] was half-maximal at 130 nM (IC50).
Take `C[C@H](C#Cc1cccc(C(=O)NCCC(c2ccc(F)cc2)c2ccc(C(F)(F)F)cc2)c1)N(O)C(N)=O` (stereo partly drawn): the outcome in series [5] was inactive. In addition, the Activity entry is “Non-Toxic” in series [6] and “Toxic” in series [7]. For the same molecule, in series [3], the solubility was 3 µM (≈ 1.58 µg/mL). Besides, the remaining at 1 h in series [4] stood at 66%. For the same molecule, the half-inhibitory concentration (IC50) in series [1] came out at 1.6 nM; in series [2], 220 nM.
In the case of `CC(C#Cc1cccc(C(=O)NCCC(c2ccccc2)c2ccccc2)c1)N(O)C(N)=O` (stereo not drawn), the solubility in series [3] stood at 3 µM (≈ 1.32 µg/mL). The remaining at 1 h in series [4] amounted to 27%. The IC50 was found to be 2 nM in series [1] and 300 nM in series [2].
Turning to `C[C@H](C#Cc1cccc(C(=O)NCC[C@H](c2ccc(F)cc2)c2ccc(C(F)(F)F)cc2)c1)N(O)C(N)=O`, the IC50 in series [1] was 3 nM; in series [2], 230 nM.
On to `CS(=O)(=O)c1ccc(C(CCNC(=O)c2ccc(C#N)nc2)c2ccc(F)cc2)cc1` (stereo not drawn), for which the half-inhibitory concentration (IC50) in series [1] came out at 6 nM.
Consider `NC(=O)N(O)CC#Cc1cccc(C(=O)NCc2ccccc2C(F)(F)F)c1`, for which the 50% inhibitory concentration (IC50) was found to be 50 nM in series [1] and 4000 nM in series [2].
For `COc1ccc(CNC(=O)c2cccc(C#CC(C)N(O)C(N)=O)c2)c(C(F)(F)F)c1` (stereo not drawn), in that order: 4 nM and 1700 nM.
For `CC(C)C(C#Cc1cccc(C(=O)NCc2ccccc2C(F)(F)F)c1)N(O)C(N)=O` (stereo not drawn), the half-maximal inhibitory concentration (IC50) worked out at 11 nM in series [1] and 500 nM in series [2].
For `C[C@H](C#Cc1cccc(C(=O)NCCC(c2ccccc2)c2ccc(NS(C)(=O)=O)cc2)c1)N(O)C(N)=O` (stereo partly drawn), in that order: 3 nM and 900 nM.

The values above are taken from ChEMBL document CHEMBL4725418, “Design, Synthesis, and Structure-Activity Relationship Studies of Dual Inhibitors of Soluble Epoxide Hydrolase and 5-Lipoxygenase” (J Med Chem, 2020).
